Data from ChEMBL document CHEMBL1687819, “Identification and characterization of the multidrug resistance gene cfr in a Panton-Valentine leukocidin-positive sequence type 8 methicillin-resistant Staphylococcus aureus IVa (USA300) isolate” (2010).
≈ marks a conversion by molar mass, not a printed value.

Legend:
Assay type in all cases: functional
Staphylococcus aureus [1] = assay: Antibacterial activity against Staphylococcus aureus XU21 by broth microdilution method
How it was run: (§1)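 Broth microdilution MICs per CLSI M07-A8 and M100-S20, run side by side on clinical MRSA isolate M05/0060, its plasmid-cured derivative M05/0060-C1, plasmid-free novobiocin-resistant recipient XU21 and transconjugant XU21-T1. Curing was by five serial 24 h passages in BHI broth at 43°C, 200 rpm. Transconjugants came from filter mating, selected on BHI agar with novobiocin 100 µg/ml plus chloramphenicol 30 µg/ml.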

Staphylococcus aureus [2] = assay: Antibacterial activity against pSCFS7-deficient methicillin-resistant Staphylococcus aureus M05/0060-C1 by broth microdilution method; how it was run: as §1
Staphylococcus aureus [3] = assay: Antibacterial activity against Staphylococcus aureus XU21-T1 harboring cfr-encoding conjugative pSCFS7 and fexA by broth microdilution method; how it was run: as §1
Staphylococcus aureus [4] = assay: Antibacterial activity against methicillin-resistant Staphylococcus aureus M05/0060 harboring cfr-encoding conjugative pSCFS7 and fexA by broth microdilution method; how it was run: as §1

Structure (SMILES) | MIC (Staphylococcus aureus [1]) | MIC (Staphylococcus aureus [2]) | MIC (Staphylococcus aureus [3]) | MIC (Staphylococcus aureus [4])
O=C(N[C@H](CO)[C@H](O)c1ccc([N+](=O)[O-])cc1)C(Cl)Cl [CHLORAMPHENICOL] | 8 µg/mL (≈ 24.8 µM) | 8 µg/mL (≈ 24.8 µM) | 128 µg/mL (≈ 396 µM) | 256 µg/mL (≈ 792 µM)
CCC[C@@H]1C[C@@H](C(=O)N[C@@H]([C@H]2O[C@H](SC)[C@H](O)[C@@H](O)[C@H]2O)[C@H](C)Cl)N(C)C1 [CLINDAMYCIN] | 0.25 µg/mL (≈ 0.588 µM) | 0.25 µg/mL (≈ 0.588 µM) | ≥ 128 µg/mL | ≥ 128 µg/mL
CC[C@H]1OC(=O)[C@H](C)[C@@H](O[C@H]2C[C@@](C)(OC)[C@@H](O)[C@H](C)O2)[C@H](C)[C@@H](O[C@@H]2O[C@H](C)C[C@H](N(C)C)[C@H]2O)[C@](C)(O)C[C@@H](C)C(=O)[C@H](C)[C@@H](O)[C@]1(C)O [ERYTHROMYCIN] | 0.5 µg/mL (≈ 0.681 µM) | ≥ 64 µg/mL | 0.5 µg/mL (≈ 0.681 µM) | ≥ 64 µg/mL
CS(=O)(=O)c1ccc([C@@H](O)[C@@H](CF)NC(=O)C(Cl)Cl)cc1 [FLORFENICOL] | 4 µg/mL (≈ 11.2 µM) | 4 µg/mL (≈ 11.2 µM) | 256 µg/mL (≈ 715 µM) | 256 µg/mL (≈ 715 µM)
CC(=O)NC[C@H]1CN(c2ccc(N3CCOCC3)c(F)c2)C(=O)O1 [LINEZOLID] | 1 µg/mL (≈ 2.96 µM) | 1 µg/mL (≈ 2.96 µM) |  | 8 µg/mL (≈ 23.7 µM)
Cc1onc(-c2ccccc2)c1C(=O)N[C@@H]1C(=O)N2[C@@H]1SC(C)(C)[C@@H]2C(=O)O [OXACILLIN] | 0.12 µg/mL (≈ 0.299 µM) | ≥ 32 µg/mL | 0.12 µg/mL (≈ 0.299 µM) | ≥ 32 µg/mL
C=C[C@]1(C)C[C@@H](OC(=O)CSCCN(CC)CC)[C@]2(C)[C@H](C)CC[C@]3(CCC(=O)[C@H]32)[C@@H](C)[C@@H]1O [TIAMULIN] | 1 µg/mL (≈ 2.03 µM) | 1 µg/mL (≈ 2.03 µM) | ≥ 128 µg/mL | ≥ 128 µg/mL
CC1=C\[C@@H](O)CC(=O)Cc2nc(co2)C(=O)N2CCC=C2C(=O)O[C@H](C(C)C)[C@H](C)/C=C/C(=O)NC\C=C\1 [VIRGINIAMYCIN FACTOR M1] | 1 µg/mL (≈ 1.9 µM) | 1 µg/mL (≈ 1.9 µM) | 32 µg/mL (≈ 60.9 µM) | 32 µg/mL (≈ 60.9 µM)
